TCR CD3 inh – human TCR-CD3 binding inhibition; TAMRA-labeled TCR probe fluorescence, biochemical; AID 651800; 0.37% of 360,000 active; inhibition, % at 9.4 µM; in the data active means inhibition above about 19%;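 further: recombinant mutant TCR 2C K166C tagged with TAMRA read by polarization; 0% = receptor in buffer alone and 100% = receptor with positive control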
PRMT1 FP inh – blocks human protein arginine methyltransferase 1; recombinant PRMT1, activity-based probe fluorescence polarization; inhibition, % at 2.79 µM; 1.3% of 370,000 active; AID 652257;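 active means inhibition above about 21% made by adding two undisclosed values, limit read from the data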
mABHD4 FP – ABHD4 (mouse) inhibition, primary FP screen. inhibition, % at 8.92 µM. 0.54% of 370,000 active. AID 720543. purified mABHD4, FP-Rh probe fluorescence polarization;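 active means inhibition exceeding the mean over every tested compound plus 3 SD, cut at about 30% in these data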;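 further: 0% = plate median of compound wells and 100% = S159A mutant with DMSO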
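Assay system: wild-type mouse ABHD4 protein; compound: single nominal dose of 8.92 µM, 0.89% DMSO final; schedule: 45 min + 60 min at 25 °C; measured by: FP readout, ex 525 nm / em 598 nm; evaluation: % inhibition of FP-Rh probe binding versus controls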
SIAE inh – human SIAE inhibition, primary screen; Q9HAT2; SIAE FP-Rh probe binding, fluorescence polarization; inhibition, % at 9.66 µM; 0.69% of 370,000 active; AID 1053197;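 active means inhibition above a cutoff: mean of compounds within the control limits plus 3 SD of those, cut at about 17% in these data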;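 further: 0% = plate median of compound wells and 100% = probe without SIAE protein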
HTRA1 inh – blocks human HTRA1 serine peptidase; AID 504803; 0.5% of 340,000 active; Q92743; inhibition, % at 5.96 µM; recombinant HTRA1, FP-rhodamine activity-based probe, fluorescence polarization; in the data active means inhibition above about 36%;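 further: 0% = enzyme with DMSO and 100% = wells lacking enzyme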
Target sequence (Q92743 whole entry, looked up): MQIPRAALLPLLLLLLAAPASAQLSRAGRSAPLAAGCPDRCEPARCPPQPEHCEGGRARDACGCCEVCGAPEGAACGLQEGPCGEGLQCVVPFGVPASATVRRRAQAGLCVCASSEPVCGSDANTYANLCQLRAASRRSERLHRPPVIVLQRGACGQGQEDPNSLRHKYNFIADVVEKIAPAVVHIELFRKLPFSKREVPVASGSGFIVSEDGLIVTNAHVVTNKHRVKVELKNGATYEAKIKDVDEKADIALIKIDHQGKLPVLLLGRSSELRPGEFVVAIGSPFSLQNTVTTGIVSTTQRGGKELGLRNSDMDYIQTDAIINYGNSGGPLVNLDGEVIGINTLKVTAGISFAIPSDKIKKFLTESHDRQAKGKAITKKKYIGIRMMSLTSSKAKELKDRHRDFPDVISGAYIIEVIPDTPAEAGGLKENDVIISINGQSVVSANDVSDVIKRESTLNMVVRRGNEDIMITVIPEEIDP
SIAE inh conf – human SIAE inhibition, confirmation; shares compounds with SIAE inh; SIAE FP-Rh activity-based probe, fluorescence polarization; inhibition, % at 9.66 µM; 13% of 2,300 active; AID 1117263;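 active means mean inhibition of the replicates above the hit cutoff set in the primary screen, cut at about 17% in these data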;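 further: 0% = SIAE with DMSO and probe and 100% = probe without SIAE; inhibitors lower polarization as more probe stays unbound to SIAE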
An asterisk follows results filed as active; · = no result shown; ! = not confirmed by another sample. Only some compounds are listed: those with a hit (about 2.5% of all), similar ones and a draw of the others.

SMILES	TCR CD3 inh	PRMT1 FP inh	mABHD4 FP	SIAE inh	HTRA1 inh	SIAE inh conf
Cc1c(/C=N/NC(=O)c2ccccc2O)c2ccccn2c1C(=O)c1ccc(F)cc1	2	0	6	37*	10	-2
COc1ccc(-c2cc(NC(=O)Cc3c(C)[nH]c4ccccc34)ccc2Nc2cccnc2)cc1OC	0	2	5	17*	·	6
Cc1ccc(S(=O)(=O)N/N=C\c2cn(CC(N)=O)c3ccccc23)cc1C	7	-2	9	23*	4	7
COc1ccc(C(=O)Nc2ccc(OCc3ccccc3)cc2)cc1[N+](=O)[O-]	-6	-1	3	4	1	·
COc1ccc2ccccc2c1/C=N/N1C(=O)CSC1=S	-5	11	6	-1	-16	·
Cc1nc2ccc(NC(=O)C3(C)CCCN(C(C)C)C3)cc2o1 (stereo unspecified)	-2	1	4	0	·	·
COc1ccc(NC(=O)CN2C(=O)C(C)Oc3ccc(C)cc32)cc1 (stereo unspecified)	-2	-1	3	21*	0	7
COc1ccccc1NC(=S)NCCN1CCOCC1	-5	-5	-2	17*	-3	3
O=C(CN1NS(=O)(=O)c2ccccc2C1=O)Nc1ccccc1OC(F)F	6	-1	3	19*	-1	2
CCc1c(C)c2ccc(OCC(N)=O)cc2oc1=O	-1	-3	-2	24*	4	2
O=C(NCCO)C(=O)NCC1CCCN1S(=O)(=O)c1cccs1 (stereo unspecified)	1	3	2	1	4	·
Oc1ccc2ccccc2c1CN1CCOCC1	4	21	5	-6	11	·
O=S1(=O)CC(N2CCCC2)CN1Cc1cn(Cc2ccccc2)nn1 (stereo unspecified)	7	-5	4	-1	·	·
Cc1ccc(C(=O)N/C(=C/c2ccco2)C(=O)N2CCCCCC2)cc1	1	10	15	5	-5	·
COc1ccc(NC(=O)N(C)C[C@H]2Oc3ccc(NS(=O)(=O)c4ccc(F)cc4)cc3C(=O)N([C@H](C)CO)C[C@@H]2C)cc1	5	-2	10	18*	-5	3
CC(C)N(C(=O)Cn1c(=O)oc2ccccc21)c1ccccc1	12	-3	-3	22*	2	-2
CCCc1ccc(C(O)c2ncc(-c3ccc(OC)cc3)[nH]2)cc1 (stereo unspecified)	-2	1	5	7	·	·
O=C(O)CCN1CC2([N+](=O)[O-])C=CC(=O)C([N+](=O)[O-])(C1)C2CC(=O)c1ccccc1 (stereo unspecified)	-3	11	27	17*	-2	3
CN(c1cccnc1)c1ccc(NC(=O)Cc2cn(Cc3ccccc3)c3ccccc23)cc1Br	2	3	18	21*	·	24*
CCOC(=O)/C(O)=C(\C#N)c1nc2ccccc2[nH]1	-2	4	15	5	11	·
Cc1cc2nnc(SCC(=O)OC(C)C)n2c2ccccc12	3	-3	-3	4	0	·
COc1ccc(CN(C)C(=O)[C@@H](Cc2ccccc2)NC(=O)[C@H]2O[C@@H](n3ccc(N)nc3=O)[C@H](O)[C@@H]2O)cc1OC	-5	-2	-2	48*	·	53*
O=C(Nc1ccccc1Oc1ccccc1)c1cc([N+](=O)[O-])ccc1Cl	-3	2	-11	6	-13	·
COc1ccccc1NC(=O)NC1(C(=O)NCC2CCCO2)CCCCC1 (stereo unspecified)	1	-5	1	5	3	·
O=C(CNC(=O)c1sc2ccccc2c1Cl)NCc1ccccc1	-2	4	-6	-2	-10	·
SMILES	TCR CD3 inh	PRMT1 FP inh	mABHD4 FP	SIAE inh	HTRA1 inh	SIAE inh conf
COc1ccccc1C(=O)N1CCN(C(=O)[C@H]2O[C@@H](n3cnc(C(N)=O)n3)[C@H](O)[C@@H]2O)CC1	1	-7	0	19*	·	13
S=C(Nc1ccc(Cl)cc1)N1CCN(Cc2ccccc2)CC1	-6	1	-2	18*	-9	6
CC1(C)C/C(=N\NC(=S)Nc2ccccc2F)c2cc(O)ccc2O1	1	-2	21	37*	16	38*
O=C(O)c1ccc(CSc2ccccn2)cc1	7	-2	-4	-1	6	·
NC(=O)c1ncn([C@@H]2O[C@H](C(=O)Nc3ccc(C(=O)N4CCCCC4)cc3)[C@@H](O)[C@H]2O)n1	-6	-3	-2	18*	·	18*
Clc1ccc(-c2csc(N3CCCCCC3)n2)cc1	-5	9	-14	76*	0	5
Cc1cccc(C(=O)OCC(=O)NC2CCCCCCC2)c1	-8	-6	-10	-10	-10	·
